Results: ChEMBL document CHEMBL4400528, “Discovery and Optimization of Selective and in Vivo Active Inhibitors of the Lysophosphatidylserine Lipase α/β-Hydrolase Domain-Containing 12 (ABHD12)” (J Med Chem, 2019)
Active and inactive are the calls of the source. No cut-off for these calls is given here.

What was measured:
[1] = target: T1, Lysophosphatidylserine lipase ABHD12 (Mus musculus, UniProt Q99LR1); assay: Inhibition of FP-Rh probe binding to ABHD12 in mouse brain membrane proteome incubated for 45 mins by CuAAC fluorescence dependent gel-based competitive ABPP assay; format: cell membranes
T1 sequence (Q99LR1 whole entry): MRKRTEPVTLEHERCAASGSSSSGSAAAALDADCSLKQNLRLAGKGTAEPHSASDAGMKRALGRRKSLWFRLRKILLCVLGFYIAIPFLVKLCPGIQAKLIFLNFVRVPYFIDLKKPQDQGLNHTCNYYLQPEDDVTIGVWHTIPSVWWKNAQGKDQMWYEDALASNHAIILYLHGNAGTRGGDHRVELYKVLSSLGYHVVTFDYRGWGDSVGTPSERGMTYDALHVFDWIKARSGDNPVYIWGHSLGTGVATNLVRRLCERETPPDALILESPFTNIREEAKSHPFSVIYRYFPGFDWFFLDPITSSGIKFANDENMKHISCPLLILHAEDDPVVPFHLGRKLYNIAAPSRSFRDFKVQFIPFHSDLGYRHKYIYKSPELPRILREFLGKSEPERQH
Procedure, shortened: (§1)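 Mouse brain membrane proteome (1 mg/mL) preincubated with inhibitor for 45 min at 37 °C. Labelled with FP-Rh (1 μM) or JJH350 (2 μM) for 45 min at 37 °C. JJH350 samples were clicked to Rh-N3 (25 μM) by CuAAC for 60 min at room temperature. Read by 10% SDS-PAGE and in-gel fluorescence scanning. Band intensity taken relative to control (100%), and IC50 from log(inhibitor) vs normalized response.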

[2] = target: T2, Monoacylglycerol lipase ABHD6 (Mus musculus) (UniProt Q8R2Y0); assay: Binding affinity to ABHD6 in mouse brain membrane proteome at 0.016 to 10 uM incubated for 45 mins by CuAAC fluorescence dependent gel-based competitive ABPP assay; format: cell membranes; procedure, shortened: as §1
T2 sequence (whole entry): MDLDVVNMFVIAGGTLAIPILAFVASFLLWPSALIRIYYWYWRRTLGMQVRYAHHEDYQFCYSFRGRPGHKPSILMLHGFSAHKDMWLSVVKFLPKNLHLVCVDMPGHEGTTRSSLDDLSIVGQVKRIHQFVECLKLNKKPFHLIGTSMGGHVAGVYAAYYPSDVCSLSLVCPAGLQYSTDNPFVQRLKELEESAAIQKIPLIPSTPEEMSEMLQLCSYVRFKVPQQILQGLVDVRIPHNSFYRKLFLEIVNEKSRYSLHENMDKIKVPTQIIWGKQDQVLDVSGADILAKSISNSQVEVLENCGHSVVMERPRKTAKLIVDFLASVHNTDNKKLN

[3] = target: T3, Lysophosphatidylserine lipase ABHD12 (Mus musculus) (UniProt Q99LR1); assay: Binding affinity to ABHD12 in mouse brain membrane proteome at 0.016 to 10 uM incubated for 45 mins by CuAAC fluorescence dependent gel-based competitive ABPP assay; format: cell membranes; procedure, shortened: as §1
T3 sequence (whole entry): T1 sequence (Q99LR1 whole entry)

[4] = target: T1, Lysophosphatidylserine lipase ABHD12; assay: Inhibition of JJH350 binding to ABHD12 in mouse brain membrane proteome incubated for 20 mins by CuAAC fluorescence dependent gel-based competitive ABPP assay; format: cell membranes
Procedure, shortened: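 Brain membrane fraction (1 mg/mL; DPBS homogenate, 16,000 x g pellet) treated with inhibitor for 20 min at room temperature. JJH350 (2 μM) added for 45 min at 37 °C, then CuAAC with rhodamine-PEG3-azide, CuSO4, TBTA and TCEP for 1 h at room temperature. Run on 10% SDS-PAGE and read by in-gel fluorescence. ABHD12 band normalized to control-treated sample (100%); IC50 from log dose-response fit.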

[5] = target: T4, Lysophosphatidylserine lipase ABHD12 (Homo sapiens) (UniProt Q8N2K0); assay: Inhibition of ABHD12 in PMA-differentiated human THP1 cells assessed as increase in IL-1beta production treated simultaneously with IFN-gamma/LPS for 24 hrs and measured 6 to 24 hrs after stimulation
T4 sequence (whole entry): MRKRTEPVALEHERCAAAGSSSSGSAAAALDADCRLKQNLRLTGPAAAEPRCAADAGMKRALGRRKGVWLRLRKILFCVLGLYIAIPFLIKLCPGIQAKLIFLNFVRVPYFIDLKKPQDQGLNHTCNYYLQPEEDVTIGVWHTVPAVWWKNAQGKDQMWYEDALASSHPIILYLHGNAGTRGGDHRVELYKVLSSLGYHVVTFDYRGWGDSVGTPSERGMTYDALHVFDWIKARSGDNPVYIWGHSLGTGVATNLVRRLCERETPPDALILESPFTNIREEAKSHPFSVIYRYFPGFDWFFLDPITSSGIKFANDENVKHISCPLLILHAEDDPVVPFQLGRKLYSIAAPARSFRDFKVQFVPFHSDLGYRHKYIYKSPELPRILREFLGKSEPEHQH
Procedure, shortened: (§2)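 THP-1 cells grown in RPMI/10% FBS/0.05 mM 2-mercaptoethanol, plated 2.5×10^6 per well. Treated 24 h with 150 ng/mL PMA, washed, rested 24 h. Polarized to M1 with 20 ng/mL IFN-γ plus 10 pg/mL LPS for 24 h. Compound or DMSO (test 0.1–1 μM) present at every step. Media sampled 6 and 24 h after stimulation; cytokines by MSD V-Plex. Mean ± SEM, four biological experiments.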

T98G = assay: Cytotoxicity against human T98G cells assessed as effect on cell viability at 1 uM after 72 hrs by CellTiter-Glo assay; format: cell-based
Procedure, shortened: (§3)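 Cells seeded at 3,000 per well and left 24 h. Compounds then added at 0.1–10 μM final and incubated 72 h. Viability read by CellTiter-Glo luminescence and normalized to vehicle-treated controls.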

[6] = target: T4, Lysophosphatidylserine lipase ABHD12 (Homo sapiens); assay: Inhibition of ABHD12 in PMA-differentiated human THP1 cells assessed as increase in CCL3 production treated simultaneously with IFN-gamma/LPS for 24 hrs and measured 6 to 24 hrs after stimulation; procedure, shortened: as §2
[7] = Toxicity in mouse at 30 mg/kg, ip; format: organism-based; conditions: in vivo
HT-1080 = assay: Cytotoxicity against human HT1080 cells assessed as effect on cell viability at 1 uM after 72 hrs by CellTiter-Glo assay; format: cell-based; conditions: ht-1080, 72 h; procedure, shortened: as §3
[8] = Drug level in mouse peripheral regions at 30 mg/kg, ip; format: ADME, organism-based; conditions: in vivo, read-out: Drug uptake
[9] = Toxicity in mouse at 30 mg/kg, po; format: organism-based; conditions: in vivo
[10] = Drug level in mouse brain at 30 mg/kg, ip; format: ADME, organism-based; conditions: in vivo, read-out: Drug uptake
[11] = Drug level in mouse brain at 30 mg/kg, po; format: ADME, organism-based; conditions: in vivo, read-out: Drug uptake
MDA-MB-231 = assay: Cytotoxicity against human MDA-MB-231 cells assessed as effect on cell viability at 1 uM after 72 hrs by CellTiter-Glo assay; format: cell-based; conditions: mda-mb-231, 72 h; procedure, shortened: as §3
THP-1 = assay: Cytotoxicity against human THP1 cells assessed as effect on cell viability at 1 uM after 72 hrs by CellTiter-Glo assay; format: cell-based; conditions: thp-1, 72 h; procedure, shortened: as §3
[12] = target: T4, Lysophosphatidylserine lipase ABHD12 (Homo sapiens); assay: Inhibition of ABHD12 in PMA-differentiated human THP1 cells assessed as increase in TNF-alpha production treated simultaneously with IFN-gamma/LPS for 24 hrs and measured 6 to 24 hrs after stimulation; procedure, shortened: as §2
[13] = target: T4, Lysophosphatidylserine lipase ABHD12 (Homo sapiens); assay: Inhibition of ABHD12 in PMA-differentiated human THP1 cells assessed as increase in CCL4 production treated simultaneously with IFN-gamma/LPS for 24 hrs and measured 6 to 24 hrs after stimulation; procedure, shortened: as §2
[14] = Drug level in mouse peripheral regions at 30 mg/kg, po; format: ADME, organism-based; conditions: in vivo, read-out: Drug uptake

| IC50 [1] | Activity [2] | Activity [3] | Compound | IC50 [4] | inhibition [5] | Activity (T98G) | inhibition [6] | Activity [7] | Activity (HT-1080) | concentration [8] | Activity [9] | concentration [10] | concentration [11] | Activity (MDA-MB-231) | Activity (THP-1) | inhibition [12] | inhibition [13] | concentration [14] |
| --- | --- | --- | --- | --- | --- | --- | --- | --- | --- | --- | --- | --- | --- | --- | --- | --- | --- | --- |
| 400 nM | Active | Active | C#CCOc1ccc(N2CCN(C(=O)ON3C(=O)C4CN(C(=O)c5ccc(Oc6ccccc6)cc5)CCN4C3=O)CC2)cc1 (stereo not drawn) | – | – | – | – | – | – | – | – | – | – | – | – | – | – | – |
| – | – | – | FC(F)(F)Oc1ccc(Oc2ccnc(N3CCC(NC(=S)Nc4cccnc4)CC3)c2Cl)c(Cl)c1 | 11 nM | Dose-dependent effect | Non-Toxic | Dose-dependent effect | Non-Toxic | Non-Toxic | 3 to 9 µM | Non-Toxic | 3 to 9 µM | 3 to 9 µM | Non-Toxic | Non-Toxic | Dose-dependent effect | Dose-dependent effect | 3 to 9 µM |
